From ChEMBL document CHEMBL3856258, “Phosphonate-based irreversible inhibitors of human γ-glutamyl transpeptidase (GGT). GGsTop is a non-toxic and highly selective inhibitor with critical electrostatic interaction with an active-site residue Lys562 for enhanced inhibitory activity” (Bioorg Med Chem, 2016)

Assays:
[1] = Cytotoxicity against CHL cells assessed as structural aberrations at 3300 ug/ml after 24 hrs by Giemsa-staining-based microscopic analysis; type: toxicity, cell-based, Cricetulus griseus; settings: chinese hamster
Salmonella typhimurium [2] = assay: Genotoxicity in Salmonella typhimurium TA1535 assessed as number of revertant colonies per plate at 556 ug/plate after 20 mins in presence of S9 fraction by Ames test (reference value: 13); type: toxicity, organism-based; settings: salmonella enterica subsp. enterica serovar typhimurium
[3] = Cytotoxicity against CHL cells assessed as growth rate at 211 ug/ml preincubated for 6 hrs followed by 18 hrs incubation in fresh medium in absence of S9 fraction by MTT assay relative to control; type: toxicity, cell-based, Cricetulus griseus; settings: chinese hamster, read-out: Activity
Escherichia coli [4] = assay: Genotoxicity in Escherichia coli WP2uvrA assessed as number of revertant colonies per plate at 185 ug/plate after 20 mins in presence of S9 fraction by Ames test (reference value: 26); type: toxicity; settings: s9, 20 min
Escherichia coli [5] = assay: Genotoxicity in Escherichia coli WP2uvrA assessed as number of revertant colonies per plate at 20.6 ug/plate after 20 mins in absence of S9 fraction by Ames test (reference value: 24); type: toxicity; settings: s9, 20 min
Escherichia coli [6] = assay: Genotoxicity in Escherichia coli WP2uvrA assessed as number of revertant colonies per plate at 1667 ug/plate after 20 mins in presence of S9 fraction by Ames test (reference value: 26); type: toxicity; settings: s9, 20 min
[7] = Cytotoxicity against CHL cells assessed as structural aberrations at 825 ug/ml preincubated for 6 hrs followed by 18 hrs incubation in fresh medium in absence of S9 fraction by Giemsa-staining-based microscopic analysis; type: toxicity, cell-based, Cricetulus griseus; settings: chinese hamster
[8] = Cytotoxicity against CHL cells assessed as growth rate at 528 ug/ml preincubated for 6 hrs followed by 18 hrs incubation in fresh medium in presence of S9 fraction by MTT assay relative to control; type: toxicity, cell-based, Cricetulus griseus; settings: chinese hamster, read-out: Activity
[9] = Cytotoxicity against CHL cells assessed as growth rate at 84.5 ug/ml preincubated for 6 hrs followed by 18 hrs incubation in fresh medium in presence of S9 fraction by MTT assay relative to control; type: toxicity, cell-based, Cricetulus griseus; settings: chinese hamster, read-out: Activity
[10] = Cytotoxicity against CHL cells assessed as growth rate at 211 ug/ml after 24 hrs in absence of S9 fraction by MTT assay relative to control; type: toxicity, cell-based, Cricetulus griseus; settings: chinese hamster, read-out: Activity
[11] = Hydrolytic stability of compound in D2O at pH 1 to 2 by 31P NMR spectroscopy; type: physicochemical; settings: buffer
[12] = Cytotoxicity against CHL cells assessed as growth rate at 1320 ug/ml preincubated for 6 hrs followed by 18 hrs incubation in fresh medium in presence of S9 fraction by MTT assay relative to control; type: toxicity, cell-based, Cricetulus griseus; settings: chinese hamster, read-out: Activity
[13] = Cytotoxicity against CHL cells assessed as growth rate at 211 ug/ml preincubated for 6 hrs followed by 18 hrs incubation in fresh medium in presence of S9 fraction by MTT assay relative to control; type: toxicity, cell-based, Cricetulus griseus; settings: chinese hamster, read-out: Activity
[14] = Cytotoxicity against CHL cells assessed as growth rate at 84.5 ug/ml after 24 hrs in absence of S9 fraction by MTT assay relative to control; type: toxicity, cell-based, Cricetulus griseus; settings: chinese hamster, read-out: Activity
Salmonella typhimurium [15] = assay: Genotoxicity in Salmonella typhimurium TA98 assessed as number of revertant colonies per plate at 1667 ug/plate after 20 mins in presence of S9 fraction by Ames test (reference value: 26); type: toxicity, organism-based; settings: salmonella enterica subsp. enterica serovar typhimurium
Rattus norvegicus = organism: Rattus norvegicus; assay: Cytotoxicity against Wistar rat […] assessed as morphological change up to 1 mM after 24 hrs by inverted microscopic analysis; type: toxicity
In short: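 Hepatic stellate cells isolated from male Wistar rats (300–350 g), identified by star-like shape and vitamin A autofluorescence, purity >95%. Plated at 5 × 10^5 cells/ml in DMEM with 10% FBS for 2 days, then kept serum-free 24 h at 37 °C. Exposed 24 h to 0, 10, 100 or 1000 µM in DMEM. Morphology checked by inverted microscopy.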

Salmonella typhimurium [16] = assay: Genotoxicity in Salmonella typhimurium TA1535 assessed as number of revertant colonies per plate at 1667 ug/plate after 20 mins in presence of S9 fraction by Ames test (reference value: 13); type: toxicity, organism-based; settings: salmonella enterica subsp. enterica serovar typhimurium
[17] = Cytotoxicity against CHL cells assessed as structural aberrations at 1650 ug/ml after 24 hrs by Giemsa-staining-based microscopic analysis; type: toxicity, cell-based, Cricetulus griseus; settings: chinese hamster
Escherichia coli [18] = assay: Genotoxicity in Escherichia coli WP2uvrA assessed as number of revertant colonies per plate at 1667 ug/plate after 20 mins in absence of S9 fraction by Ames test (reference value: 24); type: toxicity; settings: s9, 20 min
Escherichia coli [19] = assay: Genotoxicity in Escherichia coli WP2uvrA assessed as number of revertant colonies per plate at 61.7 ug/plate after 20 mins in absence of S9 fraction by Ames test (reference value: 24); type: toxicity; settings: s9, 20 min
Salmonella typhimurium [20] = assay: Genotoxicity in Salmonella typhimurium TA100 assessed as number of revertant colonies per plate at 1667 ug/plate after 20 mins in presence of S9 fraction by Ames test (reference value: 142); type: toxicity, organism-based; settings: salmonella enterica subsp. enterica serovar typhimurium
Salmonella typhimurium [21] = assay: Genotoxicity in Salmonella typhimurium TA98 assessed as number of revertant colonies per plate at 5000 ug/plate after 20 mins in presence of S9 fraction by Ames test (reference value: 26); type: toxicity, organism-based; settings: salmonella enterica subsp. enterica serovar typhimurium
Salmonella typhimurium [22] = assay: Genotoxicity in Salmonella typhimurium TA1537 assessed as number of revertant colonies per plate at 61.7 ug/plate after 20 mins in presence of S9 fraction by Ames test (reference value: 15); type: toxicity, organism-based; settings: salmonella enterica subsp. enterica serovar typhimurium
Salmonella typhimurium [23] = assay: Genotoxicity in Salmonella typhimurium TA100 assessed as number of revertant colonies per plate at 1667 ug/plate after 20 mins in absence of S9 fraction by Ames test (reference value: 123); type: toxicity, organism-based; settings: salmonella enterica subsp. enterica serovar typhimurium
Salmonella typhimurium [24] = assay: Genotoxicity in Salmonella typhimurium TA100 assessed as number of revertant colonies per plate at 61.7 ug/plate after 20 mins in presence of S9 fraction by Ames test (reference value: 142); type: toxicity, organism-based; settings: salmonella enterica subsp. enterica serovar typhimurium
Salmonella typhimurium [25] = assay: Genotoxicity in Salmonella typhimurium TA100 assessed as number of revertant colonies per plate at 556 ug/plate after 20 mins in presence of S9 fraction by Ames test (reference value: 142); type: toxicity, organism-based; settings: salmonella enterica subsp. enterica serovar typhimurium
Salmonella typhimurium [26] = assay: Genotoxicity in Salmonella typhimurium TA1537 assessed as number of revertant colonies per plate at 20.6 ug/plate after 20 mins in presence of S9 fraction by Ames test (reference value: 15); type: toxicity, organism-based; settings: salmonella enterica subsp. enterica serovar typhimurium
[27] = Cytotoxicity against CHL cells assessed as chromatid gap at 1650 ug/ml preincubated for 6 hrs followed by 18 hrs incubation in fresh medium in absence of S9 fraction by Giemsa-staining-based microscopic analysis; type: toxicity, cell-based, Cricetulus griseus; settings: chinese hamster
Escherichia coli [28] = assay: Genotoxicity in Escherichia coli WP2uvrA assessed as number of revertant colonies per plate at 556 ug/plate after 20 mins in absence of S9 fraction by Ames test (reference value: 24); type: toxicity; settings: s9, 20 min
Salmonella typhimurium [29] = assay: Genotoxicity in Salmonella typhimurium TA100 assessed as number of revertant colonies per plate at 61.7 ug/plate after 20 mins in absence of S9 fraction by Ames test (reference value: 123); type: toxicity, organism-based; settings: salmonella enterica subsp. enterica serovar typhimurium
[30] = Cytotoxicity against CHL cells assessed as growth rate at 33.8 ug/ml preincubated for 6 hrs followed by 18 hrs incubation in fresh medium in presence of S9 fraction by MTT assay relative to control; type: toxicity, cell-based, Cricetulus griseus; settings: chinese hamster, read-out: Activity
[31] = Cytotoxicity against CHL cells assessed as structural aberrations at 1650 ug/ml preincubated for 6 hrs followed by 18 hrs incubation in fresh medium in presence of S9 fraction by Giemsa-staining-based microscopic analysis; type: toxicity, cell-based, Cricetulus griseus; settings: chinese hamster

COP(=O)(CCC(N)C(=O)O)Oc1cccc(CC(=O)O)c1 (configuration not stated) showed an Activity [1] of 1%, an Activity (Salmonella typhimurium [2]) of 12 and a viability at 18 h, 211 ug/ml [3] of 101%. For the same molecule, the Activity (Escherichia coli [4]) was 28, the Activity (Escherichia coli [5]) was 26 and the Activity (Escherichia coli [6]) was 23. It also gave an Activity [7] of 3%, a viability at 18 h, 528 ug/ml [8] of 95.2% and a viability at 18 h, 84.5 ug/ml [9] of 100%. The viability at 24 h, 211 ug/ml [10] was 98.2%, the Stability [11] was “Stable” and the viability at 18 h, 1320 ug/ml [12] was 95.7%. For the same molecule, the viability at 18 h, 211 ug/ml [13] was 98.8%, the viability at 24 h, 84.5 ug/ml [14] was 101% and the Activity (Salmonella typhimurium [15]) was 29. For the same molecule, the Activity (Rattus norvegicus) was “Non-Toxic”, the Activity (Salmonella typhimurium [16]) was 8 and the Activity [17] was 1%. For the same molecule, the Activity (Escherichia coli [18]) was 29, the Activity (Escherichia coli [19]) was 26 and the Activity (Salmonella typhimurium [20]) was 131. It also gave an Activity (Salmonella typhimurium [21]) of 27, an Activity (Salmonella typhimurium [22]) of 17 and an Activity (Salmonella typhimurium [23]) of 131. For the same molecule, the Activity (Salmonella typhimurium [24]) was 133, the Activity (Salmonella typhimurium [25]) was 129 and the Activity (Salmonella typhimurium [26]) was 17. The Activity [27] was 0%, the Activity (Escherichia coli [28]) was 25 and the Activity (Salmonella typhimurium [29]) was 148. It also gave a viability at 18 h, 33.8 ug/ml [30] of 101% and an Activity [31] of 1%.
